Test results: ChEMBL document CHEMBL1151747, “Orally bioavailable isothioureas block function of the chemokine receptor CXCR4 in vitro and in vivo” (J Med Chem, 2008)

Assays:
[1] = molecular target: T1, C-X-C chemokine receptor type 4 (Homo sapiens, UniProt P61073); assay: Displacement of [125I]CXCL12 from CXCR4 in human CEM cells; assay type: cell-based, CCRF-CEM
Method in brief: (§1)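 Scintillation proximity assay. Membranes come from CEM cells (human CXCR4) or IR983F cells (rat CXCR4), prepared by homogenization in 20 mM HEPES, 1 mM EDTA pH 7.4 and stored at -80 °C. Nonspecific binding is defined with 400 nM unlabeled CXCL12. Incubation is 2 h at room temperature with shaking, then scintillation counting.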

[2] = molecular target: T1, C-X-C chemokine receptor type 4; assay: Activity at CXCR4 in human CEM cells assessed as inhibition of CXCL12-induced calcium mobilization; assay type: functional, cell-based, CCRF-CEM
Method in brief: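 CEM cells are loaded with 4 µM Fluo-4 for 1 h at 37 °C, washed, then preincubated with antagonist for 2 h. Wells are run in quadruplicate on FLIPR.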

[3] = tested on: Human immunodeficiency virus 1; assay: Antiviral activity against X4-tropic HIV1 3B assessed as inhibition of viral attachment; assay type: functional, organism-based; conditions: Human immunodeficiency virus 1, 3B
[4] = molecular target: C-X-C chemokine receptor type 4 (Rattus norvegicus, UniProt O08565); assay: Displacement of [125I]CXCL12 from CXCR4 in rat IR983F cells; assay type: cell-based; method in brief: as §1
Sequence of C-X-C chemokine receptor type 4 (Rattus norvegicus, UniProt O08565) (O08565 whole entry): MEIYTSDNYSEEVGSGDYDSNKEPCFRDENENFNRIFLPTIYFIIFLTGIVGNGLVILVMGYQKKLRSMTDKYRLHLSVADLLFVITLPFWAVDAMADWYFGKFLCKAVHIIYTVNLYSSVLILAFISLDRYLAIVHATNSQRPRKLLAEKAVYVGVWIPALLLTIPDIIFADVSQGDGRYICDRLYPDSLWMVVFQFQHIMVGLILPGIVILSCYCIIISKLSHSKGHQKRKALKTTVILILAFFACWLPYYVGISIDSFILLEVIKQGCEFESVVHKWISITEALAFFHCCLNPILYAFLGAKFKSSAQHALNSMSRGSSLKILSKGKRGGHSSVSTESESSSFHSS

T1 sequence (P61073 whole entry): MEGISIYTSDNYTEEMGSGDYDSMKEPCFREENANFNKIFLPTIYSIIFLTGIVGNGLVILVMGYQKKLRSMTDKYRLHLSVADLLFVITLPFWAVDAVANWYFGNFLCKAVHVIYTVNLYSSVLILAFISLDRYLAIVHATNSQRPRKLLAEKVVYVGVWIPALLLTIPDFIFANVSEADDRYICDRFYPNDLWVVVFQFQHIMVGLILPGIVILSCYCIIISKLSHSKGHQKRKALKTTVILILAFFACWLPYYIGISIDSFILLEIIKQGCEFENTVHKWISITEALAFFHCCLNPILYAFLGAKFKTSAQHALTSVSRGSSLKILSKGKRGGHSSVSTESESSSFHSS

IC50 [1] [nM] | IC50 [2] [nM] | IC50 [3] [nM] | IC90 [3] [nM] | IC50 [4] [nM] | SMILES
3380 | 931 | > 100000 | > 100000 |  | CN(/C(=N/C1CCCCC1)SCC1=CSC2=NCCN12)C1CCCCC1
1870 | 304 |  |  |  | C1=C(CS/C(=N\C2CCCCC2)NC23CC4CC(CC(C4)C2)C3)N2CCN=C2S1
185 | 57 |  |  |  | C1=C(CS/C(=N\C2CCCCC2)NC2CCCCC2)N2CCCN=C2S1
27 | 5.3 |  |  |  | C1=C(CS/C(=N\C2CCCCCCC2)NC2CCCCCCC2)N2CCN=C2S1
81 | 13 |  |  |  | C1=C(CSC(=NC2CCCCC2)NC2C3CC4CC(C3)CC2C4)N2CCN=C2S1 (centres undefined)
855 | 75 |  |  |  | CCCCCCNC(=NC1CCCCC1)SCC1=CSC2=NCCN12
109 |  |  |  | 1440 | NC(N)=NCCC[C@@H]1NC(=O)[C@H](CCCN=C(N)N)NC(=O)[C@@H](Cc2ccc(O)cc2)NC(=O)CNC(=O)[C@H](c2ccc3ccccc3c2)NC1=O
 |  | 3 | 50 |  | c1cc(CN2CCCNCCNCCCNCC2)ccc1CN1CCCNCCNCCCNCC1 [PLERIXAFOR]
28 | 8 |  |  |  | C1=C(CS/C(=N\C2CCCCC2)NC2CCCCCCC2)N2CCN=C2S1
> 10000 | > 10000 |  |  |  | c1ccc(CS/C(=N\C2CCCCC2)NC2CCCCC2)cc1
> 10000 | 8120 |  |  |  | c1ccc2c(c1)nc1scc(CS/C(=N\C3CCCCC3)NC3CCCCC3)n12
